In ChEMBL document CHEMBL1134329, “Dopamine D(3) receptor antagonists. 1. Synthesis and structure-activity relationships of 5,6-dimethoxy-N-alkyl- and N-alkylaryl-substituted 2-aminoindans” (J Med Chem, 2001):

What was measured:
D(2) dopamine receptor = D(2) dopamine receptor (Rattus norvegicus, UniProt P61169); experiment: Affinity at D2 dopamine receptor on CHO cell membranes by [3H]PNU-86170 displacement.
How it was run: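 Cloned rat D2 receptor stably expressed in CHO cells; membranes from cell pellets disrupted in ice-cold 50 mM Tris/5 mM EDTA/5 mM EGTA pH 7.4 with graded centrifugation. [3H]-PNU-86170 (2 nM) competition, 11 concentrations in duplicate, 20 mM HEPES/10 mM MgSO4 pH 7.4, 1 h room temperature. Haloperidol 3 µM defines nonspecific binding. Filtration or SPA read-out; one-site fit IC50, Ki by Cheng-Prusoff.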

D(3) dopamine receptor = D(3) dopamine receptor (Rattus norvegicus, UniProt P19020); experiment: Affinity at rat D3 dopamine receptor on CHO cell membranes by [3H]spiperone displacement.
Rattus norvegicus [1] = species on record: Rattus norvegicus; experiment: In vitro stability in rat hepatocytes relative to that of PNU-93385.; format: functional; details: Hepatocyte
How it was run: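 Compound incubated alongside reference PNU-93385. Metabolism followed by HPLC with UV detection. Intrinsic clearance is expressed relative to the reference to give relative metabolic stability.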

[2] = molecular target: T1, 5-hydroxytryptamine receptor 1A (Rattus norvegicus, UniProt P19327); experiment: Binding affinity towards 5-hydroxytryptamine 1A receptor
T1 sequence (P19327 whole entry): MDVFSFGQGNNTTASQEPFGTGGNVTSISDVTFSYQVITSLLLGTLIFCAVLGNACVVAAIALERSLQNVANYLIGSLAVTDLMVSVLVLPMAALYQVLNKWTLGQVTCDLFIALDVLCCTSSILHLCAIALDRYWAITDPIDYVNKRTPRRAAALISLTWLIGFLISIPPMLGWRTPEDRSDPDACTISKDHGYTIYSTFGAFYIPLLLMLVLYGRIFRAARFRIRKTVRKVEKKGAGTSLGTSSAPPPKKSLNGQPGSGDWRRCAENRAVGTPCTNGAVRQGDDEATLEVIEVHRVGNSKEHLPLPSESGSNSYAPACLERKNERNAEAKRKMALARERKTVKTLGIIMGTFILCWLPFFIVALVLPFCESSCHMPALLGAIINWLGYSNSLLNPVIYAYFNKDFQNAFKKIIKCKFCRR
How it was run: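 Competition binding with [3H]-8-OH-DPAT at 5-HT1A sites in CHO cells expressing the cloned receptor. Affinity is given as Ki (nM) with SD or 95% CI. Compounds were first screened at 1 µmol/L in a monoaminergic/opioid/adrenergic receptor profile binding assay.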

[3] = molecular target: D(2) dopamine receptor (Rattus norvegicus) (UniProt P61169); experiment: Inhibition of [3H]-PNU-86170 binding at D2 dopamine receptors on CHO cell membranes; 1000 nM; format: cell-based
How it was run: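 Single-point screen at 1000 nM in duplicate, reported as mean % inhibition. Rat D2 receptor stably expressed in CHO cell membranes, labelled with [3H]-PNU-86170 (2 nM). Buffer 20 mM HEPES/10 mM MgSO4 pH 7.4, 1 h at room temperature. Nonspecific binding defined by 3 µM haloperidol.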

[4] = molecular target: D(3) dopamine receptor (Rattus norvegicus) (UniProt P19020); experiment: Inhibition of [3H]spiperone at D3 dopamine receptors on CHO cell membranes; 1000 nM; format: cell-based
How it was run: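 Cloned rat D3 receptor in stably transfected CHO cell membranes, filtration assay with [3H]spiperone (0.3 nM). Single concentration of 1000 nM in duplicate, given as mean % inhibition. Buffer 20 mM HEPES, 10 mM MgSO4, 150 mM NaCl, 1 mM EDTA pH 7.4, 1 h at room temperature. 3 µM haloperidol for nonspecific binding.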

Rattus norvegicus [5] = experiment: Inhibition of (+)-MK-801-induced hyperactivity in rats following 10 uM/kg i.p.; format: functional; parameters: scale not given: the % may be the effect or the level left
How it was run: (§1)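 Rats given (+)-MK-801 0.2 mg/kg sc plus test compound ip, 10-200 µmol/kg, in vehicle of 0.9% NaCl in 0.25% methylcellulose. Locomotor activity expressed as % of vehicle control ±SEM, 8-26 animals per group.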

Rattus norvegicus [6] = experiment: Inhibition of (+)-MK-801-induced hyperactivity in rats following 100 umol/kg i.p.; format: functional; parameters: scale not given: the % may be the effect or the level left; how it was run: as §1
Rattus norvegicus [7] = experiment: Inhibition of (+)-MK-801-induced hyperactivity in rats following 30 umol/kg i.p.; format: functional; parameters: scale not given: the % may be the effect or the level left; how it was run: as §1
Rattus norvegicus [8] = experiment: Inhibition of (+)-MK-801-induced hyperactivity in rats following 200 umol/kg i.p.; format: functional; parameters: scale not given: the % may be the effect or the level left; how it was run: as §1

D(2) dopamine receptor (Rattus norvegicus), sequence (P61169 whole entry): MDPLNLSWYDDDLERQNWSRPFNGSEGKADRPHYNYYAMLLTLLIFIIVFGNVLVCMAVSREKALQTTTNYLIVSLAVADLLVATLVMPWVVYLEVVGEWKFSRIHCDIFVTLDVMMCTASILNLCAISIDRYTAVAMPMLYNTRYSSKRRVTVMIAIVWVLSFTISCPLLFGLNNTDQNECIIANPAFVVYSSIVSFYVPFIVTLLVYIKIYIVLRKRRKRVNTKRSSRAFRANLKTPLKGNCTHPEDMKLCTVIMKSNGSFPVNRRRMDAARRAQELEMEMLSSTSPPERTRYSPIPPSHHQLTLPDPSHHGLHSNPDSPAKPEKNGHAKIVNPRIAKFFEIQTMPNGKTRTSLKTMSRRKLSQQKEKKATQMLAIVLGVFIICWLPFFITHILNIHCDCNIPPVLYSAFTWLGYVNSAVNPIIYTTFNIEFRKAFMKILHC
D(2) dopamine receptor, sequence (P61169 whole entry): as above
D(3) dopamine receptor (Rattus norvegicus), sequence (P19020 whole entry): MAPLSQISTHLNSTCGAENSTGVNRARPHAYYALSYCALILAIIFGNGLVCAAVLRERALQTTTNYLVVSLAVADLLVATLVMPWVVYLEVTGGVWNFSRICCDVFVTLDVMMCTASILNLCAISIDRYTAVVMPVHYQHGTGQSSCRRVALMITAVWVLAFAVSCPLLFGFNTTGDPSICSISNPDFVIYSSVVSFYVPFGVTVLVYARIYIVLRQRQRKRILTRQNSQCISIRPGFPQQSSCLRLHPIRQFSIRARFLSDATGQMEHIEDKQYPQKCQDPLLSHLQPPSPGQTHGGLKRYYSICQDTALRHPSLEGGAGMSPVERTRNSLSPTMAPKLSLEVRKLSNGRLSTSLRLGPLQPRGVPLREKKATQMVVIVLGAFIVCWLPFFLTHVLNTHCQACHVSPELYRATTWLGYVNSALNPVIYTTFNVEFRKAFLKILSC
D(3) dopamine receptor, sequence (P19020 whole entry): as above

Row | Compound | Ki (D(2) dopamine receptor) [nM] | Ki (D(3) dopamine receptor) [nM] | Stability (Rattus norvegicus [1]) [%] | inhibition [3] [%] | inhibition [4] [%] | further results
1 | CCCN(CC)C1Cc2cc(OC)c(OC)cc2C1 | 374 | 65 | 42 | – | – | –
2 | CCCN(CCC)C1Cc2cccc(OC)c2C1 (configuration not stated) | 4.2 | 45 | – | – | – | Ki [2]: 5.1 nM
3 | CCCN(CCC)C1Cc2ccc(OC)cc2C1 (configuration not stated) | 263 | 84 | – | – | – | –
4 | CCCN(CCC)C1Cc2ccc(O)cc2C1 (configuration not stated) | 53 | 14 | – | – | – | Ki [2]: > 3000 nM
5 | CCCCN(CCCC)C1Cc2cc(OC)c(OC)cc2C1 | – | 180 | 13 | 22 | – | –
6 | CCCN1CC[C@H]2c3c(cccc3C(N)=O)CC[C@H]21 | – | – | 100 | – | – | –
7 | C=CCN(CC=C)C1Cc2cc(OC)c(OC)cc2C1 | – | – | 13 | 19 | 12 | –
8 | CCCN(CCCc1ccccc1)C1Cc2cc(OC)c(OC)cc2C1 | 155 | 23 | 67 | – | – | –
9 | CCC(C)NC1Cc2cc(OC)c(OC)cc2C1 (configuration not stated) | – | – | – | 4 | 0 | –
10 | CCCN(CCc1cccc(F)c1)C1Cc2cc(OC)c(OC)cc2C1 | 125 | 30 | – | – | – | –
11 | COc1cc2c(cc1OC)CC(N1CCOCC1)C2 | – | – | 41 | 10 | -2 | –
12 | CCCN(Cc1ccsc1)C1Cc2cc(OC)c(OC)cc2C1 | 1240 | 374 | 15 | – | – | –
13 | CCCN(Cc1cccs1)C1Cc2cc(OC)c(OC)cc2C1 | – | – | 35 | 20 | 35 | –
14 | CCCN(CCc1cccnc1)C1Cc2cc(OC)c(OC)cc2C1 | 286 | 134 | – | – | – | –
15 | CCCN(CCc1ccsc1)C1Cc2cc(OC)c(OC)cc2C1 | 61 | 14 | 14 | – | – | –
16 | COc1cc2c(cc1OC)CC(N(C)C)C2 | – | – | 59 | 19 | 26 | –
17 | CCCN(CCc1ccc(Br)cc1)C1Cc2cc(OC)c(OC)cc2C1 | 97 | 22 | – | – | – | –
18 | CCCNC1Cc2cc(OC)c(OC)cc2C1 | – | – | – | 19 | 17 | –
19 | CCCN(CCCF)C1Cc2cc(OC)c(OC)cc2C1 | 1840 | 342 | 9 | – | – | –

Row | Compound | Ki (D(2) dopamine receptor) [nM] | Ki (D(3) dopamine receptor) [nM] | Stability (Rattus norvegicus [1]) [%] | inhibition [3] [%] | inhibition [4] [%] | further results
20 | CCCN(CCC)C1Cc2cccc(O)c2C1 (configuration not stated) | 5.2 | 42 | – | – | – | Ki [2]: 19.5 nM
21 | COc1cc2c(cc1OC)CC(N)C2 | – | – | – | 2 | 0 | –
22 | CCCN(CCc1cccs1)C1Cc2cc(OC)c(OC)cc2C1 | – | 78 | 26 | 86 | – | –
23 | COc1cc2c(cc1OC)CC(N(CCCF)CCCF)C2 | – | – | 8 | – | 3 | –
24 | CCCN(CCc1csc(N)n1)C1Cc2cc(OC)c(OC)cc2C1 | 265 | 136 | – | – | – | –
25 | CCCN(C(C)CC)C1Cc2cc(OC)c(OC)cc2C1 (configuration not stated) | – | – | – | 2 | 16 | –
26 | CCN(CC)C1Cc2cc(OC)c(OC)cc2C1 | – | – | – | 9 | 20 | –
27 | CCCN(CCc1ccccc1)C1Cc2cc(OC)c(OC)cc2C1 | 27 | 32 | 12 | – | – | –
28 | CCCN(CCc1ccc(C(F)(F)F)cc1)C1Cc2cc(OC)c(OC)cc2C1 | 310 | 34 | – | – | – | –
29 | COc1cc2c(cc1OC)CC(N1CCCC1)C2 | – | – | – | 13 | 4 | –
30 | CCCN(CC1CC1)C1Cc2cc(OC)c(OC)cc2C1 | – | – | 23 | – | – | –
31 | CCCN(CCC)C1Cc2cc(OC)c(OC)cc2C1 [PNU-99194A] | 992 | 31 | 38 | – | – | Control (Rattus norvegicus [5]): 583%; Control (Rattus norvegicus [6]): 391%; Control (Rattus norvegicus [7]): 447%; Control (Rattus norvegicus [8]): 143%
32 | CCC(CC)NC1Cc2cc(OC)c(OC)cc2C1 | – | – | – | 0 | 0 | –
33 | CCCN(CCc1ccc(C(N)=O)cc1)C1Cc2cc(OC)c(OC)cc2C1 | 123 | 42 | – | – | – | –
34 | COc1cc2c(cc1OC)CC(N1CCCCCC1)C2 | – | – | 32 | 2 | 3 | –
35 | CCCN(CCc1ccc(OC)c(OC)c1)C1Cc2cc(OC)c(OC)cc2C1 | 66 | 29 | – | – | – | –
36 | COc1cc2c(cc1OC)CC(N(CC1CC1)CC1CC1)C2 | – | – | 22 | 15 | 0 | –
37 | CCCN(CCc1ccc(OC)cc1)C1Cc2cc(OC)c(OC)cc2C1 | 163 | 39 | 53 | – | – | –
38 | CCCN(CCc1cccc(N)c1)C1Cc2cc(OC)c(OC)cc2C1 | 162 | 45 | – | – | – | –
